Laboratory results taken from ChEMBL document CHEMBL1944532, “Synthesis and evaluation of anticancer activity of some novel 6-aryl-2-(p-sulfamylphenyl)-pyridazin-3(2H)-ones” (Eur J Med Chem, 2012).
The source made the active and inactive calls. No cut-off for these calls is given here.

Tests used:
SF-539 = assay: Cytotoxicity against human SF539 cells after 48 hrs by SRB assay; type: functional; conditions: SF-539, 48 h
Summary of the method: (§1)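 NCI five-dose screen on the ~60-line human tumor panel. Cells grown in RPMI-1640 with 5% fetal calf serum and 2 mM L-glutamine, seeded at line-dependent density and preincubated 24 h. Compound added from DMSO at 10-fold dilutions from 10^-4 to 10^-8 M, continuous exposure 48 h. Growth read by sulforhodamine B protein stain. GI50, TGI and LC50 derived per line.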

MDA-MB-435 = assay: Antitumor activity against human MDA-MB-435 cells implanted in mouse dosed qd for 4 days by formazan dye-based hollow fiber assay; type: functional, organism-based
Summary of the method: (§2)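 Cells grown inside polyvinylidene fluoride hollow fibers; each line implanted into both intraperitoneal and subcutaneous compartments in mice. Compound given ip at two doses on a QD x 4 schedule. Fibers then recovered and viable cell mass measured by formazan dye conversion. Scored 2 per dose giving ≥50% reduction in viable cell mass (%T/C 50).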

HOP-92 [1] = assay: Cytotoxicity against human HOP92 cells after 48 hrs by SRB assay; type: functional; conditions: HOP-92, 48 h
Summary of the method: (§3)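 NCI ~60-line panel in RPMI-1640 with 5% fetal calf serum and 2 mM L-glutamine, pre-incubated 24 h. Compound in DMSO tested at five 10-fold concentrations (10^-4 to 10^-8 M) with 48 h continuous exposure. Growth measured by sulforhodamine B protein assay. GI50 (50% net growth inhibition), TGI (total inhibition) and LC50 (50% net cell death) derived from dose-response.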

SN12C = assay: Cytotoxicity against human SN12C cells assessed as cell growth at 10 uM after 48 hrs by SRB assay; type: functional; conditions: read-out: Activity
Summary of the method: (§4)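 NCI primary one-dose screen at 10^-5 M against the full panel of about 60 human tumour cell lines, run to the NCI Drug Evaluation Branch protocol.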

SF-268 [2] = assay: Cytotoxicity against human SF268 cells after 48 hrs by SRB assay; type: functional; conditions: SF-268, 48 h; summary of the method: as §1
HCC 2998 = assay: Cytotoxicity against human HCC2998 cells after 48 hrs by SRB assay; type: functional; conditions: HCC 2998, 48 h; summary of the method: as §3
EKVX = assay: Cytotoxicity against human EKVX cells after 48 hrs by SRB assay; type: functional; summary of the method: as §3
SK-MEL-2 [3] = assay: Cytotoxicity against human SK-MEL-2 cells after 48 hrs by SRB assay; type: functional; conditions: SK-MEL-2, 48 h; summary of the method: as §1
MCF7 = assay: Cytotoxicity against human MCF7 cells assessed as cell growth at 10 uM after 48 hrs by SRB assay; type: functional; conditions: MCF7, 48 h, read-out: Activity
Summary of the method: (§5)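 NCI primary single-dose screen at 10^-5 M against the full panel of about 60 human tumor cell lines. Cells were in RPMI-1640 with 5% fetal calf serum and 2 mM L-glutamine and preincubated 24 h. Compound was given in DMSO with 48 h exposure. Growth was estimated by sulforhodamine B protein assay.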

U-251 = assay: Cytotoxicity against human U251 cells after 48 hrs by SRB assay; type: functional; conditions: U-251, 48 h
Summary of the method: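 NCI 60-cell-line five-dose screen. Cells were grown in 1640 medium with 5% fetal calf serum and 2 mM L-glutamine, with inoculum density set by cell line, and pre-incubated 24 h. Compound in DMSO was added at 10^-4 to 10^-8 M (10-fold steps) with 48 h continuous exposure. Growth was read by SRB protein assay, and GI50, TGI and LC50 were derived from dose-response.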

OVCAR-5 [4] = assay: Cytotoxicity against human OVCAR5 cells assessed as cell growth at 10 uM after 48 hrs by SRB assay; type: functional; conditions: OVCAR-5, 48 h, read-out: Activity; summary of the method: as §5
OVCAR-5 [5] = assay: Antitumor activity against human OVCAR5 cells implanted in mouse dosed qd for 4 days by formazan dye-based hollow fiber assay; type: functional, organism-based; summary of the method: as §2
COLO 205 [6] = assay: Cytotoxicity against human COLO205 cells assessed as cell growth at 10 uM after 48 hrs by SRB assay; type: functional; conditions: COLO 205, 48 h, read-out: Activity
Summary of the method: (§6)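 NCI primary single-dose screen at 10^-5 M against the ~60 human tumour cell line panel. Cells grown in RPMI-1640 with 5% fetal calf serum and 2 mM L-glutamine and pre-incubated 24 h before compound addition. Compound added from DMSO solution with 48 h exposure. Growth read by sulforhodamine B protein staining.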

HOP-92 [7] = assay: Cytotoxicity against human HOP92 cells assessed as cell growth at 10 uM after 48 hrs by SRB assay; type: functional; conditions: HOP-92, 48 h, read-out: Activity; summary of the method: as §6
NCI-H226 = assay: Cytotoxicity against human NCI-H226 cells assessed as cell growth at 10 uM after 48 hrs by SRB assay; type: functional; conditions: NCI-H226, 48 h, read-out: Activity; summary of the method: as §5
NCI-H23 = assay: Cytotoxicity against human NCI-H23 cells after 48 hrs by SRB assay; type: functional; conditions: NCI-H23, 48 h; summary of the method: as §1
SK-MEL-28 = assay: Cytotoxicity against human SK-MEL-28 cells assessed as cell growth at 10 uM after 48 hrs by SRB assay; type: functional; conditions: SK-MEL-28, 48 h, read-out: Activity; summary of the method: as §4
MOLT-4 = assay: Cytotoxicity against human MOLT4 cells assessed as cell growth at 10 uM after 48 hrs by SRB assay; type: functional; conditions: MOLT-4, 48 h, read-out: Activity; summary of the method: as §5
SK-MEL-2 [8] = assay: Cytotoxicity against human SK-MEL-2 cells assessed as cell growth at 10 uM after 48 hrs by SRB assay; type: functional; conditions: SK-MEL-2, 48 h, read-out: Activity; summary of the method: as §4
A498 = assay: Cytotoxicity against human A498 cells after 48 hrs by SRB assay; type: functional; conditions: A498, 48 h; summary of the method: as §3
SF-268 [9] = assay: Cytotoxicity against human SF268 cells assessed as cell growth at 10 uM after 48 hrs by SRB assay; type: functional; conditions: SF-268, 48 h, read-out: Activity; summary of the method: as §5
COLO 205 [10] = assay: Antitumor activity against human COLO205 cells implanted in mouse dosed qd for 4 days by formazan dye-based hollow fiber assay; type: functional, organism-based; summary of the method: as §2
Malme-3M = assay: Cytotoxicity against human MALME-3M cells after 48 hrs by SRB assay; type: functional; summary of the method: as §1
MDA-MB-468 = assay: Cytotoxicity against human MDA-MB-468 cells assessed as cell growth at 10 uM after 48 hrs by SRB assay; type: functional; conditions: MDA-MB-468, 48 h, read-out: Activity; summary of the method: as §5

Q: For `CCc1ccc(-c2ccc(=O)n(-c3ccc(S(N)(=O)=O)cc3)n2)cc1`, which LC50 (SF-539) is on record?
A: > 100 µM

Q: And the GI50 (SF-539; read-out: GI50)?
A: 1.84 µM

Q: And the GI50 (SF-539; read-out: pGI50 (converted))?
A: 1.82 µM

Q: What about the TGI (SF-539; read-out: pTGI (converted)) of the same compound?
A: 22.9 µM

Q: And the Activity (MDA-MB-435)?
A: inactive

Q: What about the LC50 (HOP-92 [1]) of the same compound?
A: > 100 µM

Q: And the GI50 (HOP-92 [1]; read-out: GI50)?
A: 17.3 µM

Q: And the GI50 (HOP-92 [1]; read-out: pGI50 (converted))?
A: 17.4 µM

Q: What about the TGI (HOP-92 [1]; read-out: pTGI (converted)) of the same compound?
A: 75.9 µM

Q: And the growth at 10 µM (SN12C)?
A: 58.4%

Q: What about the LC50 (SF-268 [2]) of the same compound?
A: > 100 µM

Q: And the GI50 (SF-268 [2]; read-out: GI50)?
A: 4.25 µM

Q: And the GI50 (SF-268 [2]; read-out: pGI50 (converted))?
A: 4.27 µM

Q: What about the TGI (SF-268 [2]; read-out: pTGI (converted)) of the same compound?
A: 47.9 µM

Q: And the LC50 (HCC 2998)?
A: > 100 µM

Q: And the GI50 (HCC 2998; read-out: GI50)?
A: 2.62 µM

Q: And the GI50 (HCC 2998; read-out: pGI50 (converted))?
A: 2.63 µM

Q: What about the TGI (HCC 2998; read-out: pTGI) of the same compound?
A: > 100 µM

Q: And the LC50 (50% net cell death) (EKVX)?
A: > 100 µM

Q: And the GI50 (EKVX; read-out: GI50)?
A: 2.79 µM

Q: What about the GI50 (EKVX; read-out: pGI50 (converted)) of the same compound?
A: 2.82 µM

Q: What about the TGI (EKVX; read-out: pTGI) of the same compound?
A: > 100 µM

Q: What about the LC50 (SK-MEL-2 [3]) of the same compound?
A: > 100 µM

Q: What about the GI50 (SK-MEL-2 [3]; read-out: GI50) of the same compound?
A: 10.7 µM

Q: What about the GI50 (SK-MEL-2 [3]; read-out: pGI50 (converted)) of the same compound?
A: 10.7 µM

Q: And the TGI (SK-MEL-2 [3]; read-out: pTGI (converted))?
A: 72.4 µM

Q: What about the growth at 10 µM (MCF7) of the same compound?
A: 30.1%

Q: And the LC50 (U-251)?
A: > 100 µM

Q: What about the GI50 (U-251; read-out: GI50) of the same compound?
A: 1.58 µM

Q: What about the GI50 (U-251; read-out: pGI50 (converted)) of the same compound?
A: 1.58 µM

Q: And the TGI (U-251; read-out: pTGI (converted))?
A: 24 µM

Q: And the growth at 10 µM (OVCAR-5 [4])?
A: 91.6%

Q: And the Activity (OVCAR-5 [5])?
A: inactive

Q: What about the growth at 10 µM (COLO 205 [6]) of the same compound?
A: 26%

Q: What about the growth at 10 µM (HOP-92 [7]) of the same compound?
A: 65.8%

Q: What about the growth at 10 µM (NCI-H226) of the same compound?
A: 94.1%

Q: And the LC50 (NCI-H23)?
A: > 100 µM

Q: What about the GI50 (NCI-H23; read-out: GI50) of the same compound?
A: 16.9 µM

Q: What about the GI50 (NCI-H23; read-out: pGI50 (converted)) of the same compound?
A: 17 µM

Q: And the TGI (NCI-H23; read-out: pTGI)?
A: > 100 µM

Q: What about the growth at 10 µM (SK-MEL-28) of the same compound?
A: 49.4%

Q: And the growth at 10 µM (MOLT-4)?
A: 16%

Q: And the growth at 10 µM (SK-MEL-2 [8])?
A: 1.5%

Q: And the LC50 (A498)?
A: > 100 µM

Q: And the GI50 (A498; read-out: GI50)?
A: 1.97 µM

Q: What about the GI50 (A498; read-out: pGI50 (converted)) of the same compound?
A: 1.95 µM

Q: What about the TGI (A498; read-out: pTGI (converted)) of the same compound?
A: 38 µM

Q: What about the growth at 10 µM (SF-268 [9]) of the same compound?
A: 42%

Q: And the Activity (COLO 205 [10])?
A: inactive

Q: And the LC50 (Malme-3M)?
A: 75.9 µM

Q: And the GI50 (Malme-3M; read-out: GI50)?
A: 0.188 µM

Q: What about the GI50 (Malme-3M; read-out: pGI50 (converted)) of the same compound?
A: 0.186 µM

Q: And the TGI (Malme-3M; read-out: pTGI (converted))?
A: 16.2 µM

Q: What about the growth at 10 µM (MDA-MB-468) of the same compound?
A: 7.89%
